Tests used:
[1] = target: T1, Neutrophil elastase (Homo sapiens) (UniProt P08246); assay: Inhibitory activity against Human leukocyte elastase was determined in vitro and expressed as kinetic constant for inhibition (reactivity)
T1 sequence (whole entry): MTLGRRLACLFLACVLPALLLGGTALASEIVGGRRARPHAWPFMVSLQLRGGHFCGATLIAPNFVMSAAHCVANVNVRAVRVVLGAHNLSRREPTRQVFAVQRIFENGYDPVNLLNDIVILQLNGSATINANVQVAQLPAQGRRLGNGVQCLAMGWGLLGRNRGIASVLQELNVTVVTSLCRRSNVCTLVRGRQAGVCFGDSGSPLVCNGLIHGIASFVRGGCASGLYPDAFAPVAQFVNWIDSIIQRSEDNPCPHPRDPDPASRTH
Summary of the method: (§1)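 Human leukocyte elastase inhibition measured in vitro at pH 7.8. Kinetic constants reported as k_inact (M⁻¹ s⁻¹), k_react (s⁻¹) and K_i* (nM).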

Neutrophil elastase [2] = target: T2, Neutrophil elastase (Homo sapiens, UniProt P08246); assay: Inhibitory activity against Human leukocyte elastase was determined; summary of the method: as §1
T2 sequence (P08246 whole entry): T1 sequence (whole entry)

[3] = target: T1, Neutrophil elastase (Homo sapiens)
Neutrophil elastase [4] = target: T2, Neutrophil elastase; assay: In vitro inhibitory activity against Human leukocyte elastase; summary of the method: as §1
Cricetinae gen. sp. [5] = assay: In vivo inhibitory activity of 10 mg/kg compound administered subcutaneously against Human leukocyte elastase induced hemorrhage in hamster; type: functional, Cricetulus griseus; conditions: sc, route subcutaneous
Summary of the method: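 Hamsters dosed subcutaneously at 10 mg/kg, 1 min before intratracheal instillation of human leukocyte elastase (25 μg), to induce pulmonary hemorrhage. Readout is % inhibition of in vivo HLE activity, mean ± error.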

[6] = Acid dissociation constant was determined; type: ADME
[7] = target: T1, Neutrophil elastase (Homo sapiens); assay: Inhibitory activity against Human leukocyte elastase as kinetic constant for inhibition (inactivation); summary of the method: as §1
Cricetinae gen. sp. [8] = assay: In vivo inhibitory activity of 10 mg/kg compound administered intravenously against Human leukocyte elastase induced hemorrhage in hamster; type: functional, Cricetulus griseus; conditions: route intravenous
Summary of the method: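 Hamster elastase-induced pulmonary hemorrhage model: 10 mg/kg given intravenously 1 min before intratracheal human leukocyte elastase (25 μg). Result expressed as % inhibition of HLE activity, mean ± error.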

Kreact [1] [s⁻¹]	Ki (Neutrophil elastase [2]) [nM]	K inact [3] [M⁻¹ s⁻¹]	Ki (Neutrophil elastase [4]) [nM]	pKa [6]	K inact [7] [M⁻¹ s⁻¹]	SMILES	inhibition in vivo at 10 mg/kg (Cricetinae gen. sp. [5]) [%]	inhibition in vivo at 10 mg/kg (Cricetinae gen. sp. [8]) [%]
6.6e-05	60	1100	60	2.5	1100	CCOP(=O)(OCC)OCN1C(=O)c2ccccc2S1(=O)=O	56	–
–	30	–	–	3.34	1900	O=C1c2ccccc2S(=O)(=O)N1COP(=O)(c1ccccc1)c1ccccc1	–	–
–	24	–	–	–	2300	CCCCP(=O)(CCCC)OCN1C(=O)c2ccccc2S1(=O)=O	–	–
1.2e-05	–	–	–	–	343000	CCOP(=O)(OCC)OCN1C(=O)c2c(C(C)C)cc(OC)cc2S1(=O)=O	–	92
–	20.5	–	–	2.26	4100	O=C1c2ccccc2S(=O)(=O)N1COP(=O)(OCc1ccccc1)OCc1ccccc1	–	–
–	17	–	–	2.59	4800	CCCCOP(=O)(OCCCC)OCN1C(=O)c2ccccc2S1(=O)=O	–	–
1.4e-05	–	–	4.5	–	3300	CCOP(=O)(OCC)OCN1C(=O)c2c(C(C)C)cc(O)cc2S1(=O)=O	–	–
5.6e-05	–	–	0.07	–	800000	CCOP(=O)(OCC)OCN1C(=O)c2c(C(C)CC)cccc2S1(=O)=O (stereo not drawn)	83	–
5.3e-05	–	–	0.1	–	530000	CCOP(=O)(OCC)OCN1C(=O)c2c(C(C)C)cccc2S1(=O)=O	–	84

SMILES	Kreact [1] [s⁻¹]	Ki (Neutrophil elastase [2]) [nM]	K inact [3] [M⁻¹ s⁻¹]	Ki (Neutrophil elastase [4]) [nM]	pKa [6]	K inact [7] [M⁻¹ s⁻¹]	inhibition in vivo at 10 mg/kg (Cricetinae gen. sp. [5]) [%]	inhibition in vivo at 10 mg/kg (Cricetinae gen. sp. [8]) [%]
COP(=O)(OC)OCN1C(=O)c2ccccc2S1(=O)=O	–	100	–	–	2.56	800	–	–
O=C1c2ccccc2S(=O)(=O)N1COP(=O)(Oc1ccccc1)Oc1ccccc1	–	6.5	–	–	1.91	11000	–	–
